Screening data (PubChem BioAssay)
RGS4 inh: inhibitors of human RGS4 | P49798 | HEK293 M3R/RGS4 inducible, Fluo-4 calcium flux; hits give high values; triggered by carbachol at its EC20 | B-score at 10 µM | actives 0.45% (n = 310,000) | AID 463165;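 active means B-score, a plate-corrected calcium signal, over three deviations above library mean, with baseline fluorescence within five deviations of library mean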;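 further: RGS4 expression induced by doxycycline in cells with stable M3 receptor; B-score is computed from the integrated fluorescence ratio over baseline after carbachol; higher B-score means a larger calcium signal and so more RGS4 inhibition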
Target sequence (P49798 whole entry, looked up): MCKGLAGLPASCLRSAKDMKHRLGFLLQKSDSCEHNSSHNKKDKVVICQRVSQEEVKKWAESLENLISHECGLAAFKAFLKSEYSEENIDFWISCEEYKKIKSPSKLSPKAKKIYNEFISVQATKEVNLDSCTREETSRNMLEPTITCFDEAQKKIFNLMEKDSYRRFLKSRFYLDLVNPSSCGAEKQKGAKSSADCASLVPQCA
MrgX1 ag: human MrgX1 receptor agonism, primary screen. Q96LB2. MrgX1-HEK293 cells, Fluo-4 calcium fluorescence, agonist mode; hits give high values. B-score at 10 µM. actives 0.44% (n = 310,000);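 active means calcium response B-score plate-corrected fluorescence ratio at least 3 library SD, with starting fluorescence B-score inside 5 SD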
Target sequence (Q96LB2 whole entry, looked up): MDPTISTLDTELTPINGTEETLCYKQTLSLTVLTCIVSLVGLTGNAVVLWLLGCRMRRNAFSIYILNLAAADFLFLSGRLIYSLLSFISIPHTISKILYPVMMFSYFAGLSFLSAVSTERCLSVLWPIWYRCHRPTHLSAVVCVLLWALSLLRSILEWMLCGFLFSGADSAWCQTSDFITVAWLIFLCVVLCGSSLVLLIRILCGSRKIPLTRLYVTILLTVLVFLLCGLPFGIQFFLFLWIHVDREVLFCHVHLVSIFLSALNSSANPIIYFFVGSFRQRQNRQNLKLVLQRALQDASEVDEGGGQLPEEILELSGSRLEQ
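Material: MrgX1-expressing HEK293 cells; input: 15,000 cells per well; doses: test compound given as first of three sequential additions; schedule: overnight plating before 1 h dye loading; technique: Fluo-4 NW calcium-flux fluorescence, kinetic read; evaluation: baseline-normalised fluorescence change ratio, B-scored; control set: plate-wise positive and negative controls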
MrgX1 allo act: allosterically activates human MrgX1 receptor signaling. actives 0.63% (n = 310,000). MrgX1-HEK293, Fluo-4 calcium flux, FDSS; hits give high values. Q96LB2. B-score at 10 µM;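 active means plate-corrected calcium response at least 3 library SD above typical, normal starting fluorescence, not activating the receptor alone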;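 further: compound read alongside a low EC10 to EC30 dose of BAM8-22 agonist; peak minus trough fluorescence over baseline measured at the second addition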
MrgX1 antag: blocks BAM8-22 activation of human MrgX1 receptor | actives 1.3% (n = 310,000) | MRGX1-HEK293 calcium flux, Fluo-4, BAM8-22 antagonism; hits give low values | Q96LB2 | B-score at 10 µM;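 active means calcium-response B-score plate-corrected more than 3 library SD below zero, starting fluorescence within 5 deviations, no agonist response on first addition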;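 further: peak minus trough fluorescence over baseline after final BAM8-22 challenge near maximal dose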
RGS4 act: RGS4 potentiation or activation; HEK293 M3R/inducible RGS4, carbachol calcium flux Fluo4; hits give low values; B-score at 10 µM; actives 0.92% (n = 310,000); AID 463111;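 active means B-score of the integrated calcium signal more than 4 SD below the library mean, with starting fluorescence not abnormally high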;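 further: negative B-score means reduced calcium response which marks RGS4 activation or potentiation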
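Detection: kinetic calcium fluorescence imaging with Fluo4-AM dye, 2 µM / Material: HEK293 cells with stable M3R and inducible RGS4 / Schedule: recording 10 s baseline at 1 Hz, 100 s post-agonist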
RGS4 block valid: RGS4 inhibitor validation; shares compounds with RGS4 inh; HEK293 M3R/RGS4, carbachol calcium Fluo-4 fluorescence; carbachol added at its EC20; 0 = buffer wells, 100 = carbachol control; calcium response, % at 10 µM; actives 65% (n = 1,700); AID 492999;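 active means duplicate-averaged calcium response above the buffer-only control mean plus 5 SD of those controls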;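 further: integrated fluorescence ratio F max minus min over baseline F0; higher response in RGS4-induced cells means RGS4 inhibition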
M3R Ca ctr: checks RGS4 inhibitor effects in non-induced HEK293 M3R cells; shares compounds with RGS4 inh; carbachol calcium Fluo-4; submaximal (EC20) carbachol stimulus; buffer wells 0%, carbachol control wells 100%; activity (percent), % at 10 µM; actives 20% (n = 1,900); AID 493000; call rule not given here;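 further: RGS4 induction absent so cells express M3R without RGS4; higher means more calcium signal and flags a non-specific hit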
RGS4 inh ctr2: second counter-screen for RGS4 inhibitors: non-induced cells without carbachol; shares compounds with RGS4 inh; HEK293 M3R/RGS4 non-induced, Fluo-4 calcium, no carbachol; normalised: buffer wells 0%, carbachol wells 100%; calcium response (agonist-mode artifact), % at 10 µM; actives 22% (n = 1,900);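 active means duplicate-averaged calcium rise in uninduced cells above buffer wells' mean plus 5 SD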
Starred values were filed as active, the others as inactive; i = inactive; · = no result shown. Most compounds without a hit are left out; they make up all but 3.5% or so of the library.

SMILES	RGS4 inh	MrgX1 ag	MrgX1 allo act	MrgX1 antag	RGS4 act	RGS4 block valid	M3R Ca ctr	RGS4 inh ctr2
CCNC(=O)CC1C(=O)N(c2ccc(C)cc2)C(=O)N1CCc1sccc1C (stereo not drawn)	i	i	i	i	i	·	·	·
O=C(Nc1ccc([N+](=O)[O-])cc1Cl)c1cc(Cl)ccc1O	·	i	i	i	·	·	·	·
COC(=O)c1cccc(NC(=O)CC2C(=O)NCCN2C(=O)Nc2cc(C)cc(C)c2)c1 (stereo not drawn)	i	i	i	i	i	·	·	·
CC(C)Sc1cc(N2CCOCC2)nc(-c2ccc(Cl)cc2)n1	5.23*	i	i	i	i	12.5%*	28.5%*	i
O=C(CSc1nc2ccccc2[nH]1)Nc1nc(-c2ccc(Br)cc2)cs1	6.61*	i	i	i	i	6.0%*	i	i
COc1cc(/C=C/C(=O)c2ccc(C)cc2)ccc1OCC#N	i	i	i	i	i	i	31.5%*	i
O=[N+]([O-])c1ccc(CSc2ncnc3c2ncn3[C@@H]2O[C@H](CO)[C@@H](O)[C@H]2O)cc1	·	i	i	i	·	·	·	·
CC(C)NC(=S)N/N=C/c1cc(Br)ccc1O	5.76*	i	i	i	i	11.5%*	i	i
CSc1ccc(S(=O)(=O)Nc2ccc(S(=O)(=O)Nc3ccc(C)cc3)cc2)cc1	5.04*	i	i	i	i	28.0%*	i	i
CC1=NN(c2ccc(Cl)cc2)C(=O)C1C(c1cccc(O)c1)c1c(C)[nH]n(-c2ccc(Cl)cc2)c1=O (stereo not drawn)	i	i	i	i	i	·	35.5%*	i
COC(=O)CSc1[nH]c2cc(C)ccc2c1[N+](=O)[O-]	16.4*	i	i	i	i	44.0%*	i	i
Cc1cccc(NC(=O)c2ccc(N3C(=O)C4CCCCC4C3=O)cc2)c1C (stereo not drawn)	i	i	i	i	i	·	·	·
Cc1ccc(C)c(/C=C2\CCn3c2nc2cc(C(=O)O)ccc2c3=O)c1	i	i	i	i	i	i	i	i
CCOC(=O)c1nn(C23CC4CC(CC(C4)C2)C3)c2c1C(=O)N(c1ccc(C)cc1)C2=O	5.17*	i	i	i	i	i	i	99.5%*
COc1cccc(N2CCN(C(=O)/C=C/c3ccco3)CC2)c1	i	i	i	i	i	·	·	·
COc1ccccc1NC(=O)c1ccccc1C(=O)Nc1ccccc1OC	i	i	i	i	i	·	·	·
CC(Cc1cccs1)NC(=O)Nc1ccc(Cl)c(Cl)c1 (stereo not drawn)	i	i	i	i	i	·	·	·
Cc1[nH]nc2c1C(c1ccc(-c3ccccc3C#N)o1)C(C#N)=C(N)O2 (stereo not drawn)	9.82*	i	i	i	i	23.5%*	i	8.5%*
Oc1ccc(C23CC4CC(CC(C4)C2)C3)cc1O	21.6*	i	i	i	i	16.0%*	52.0%*	15.0%*
Cc1nc(N2CCOCC2)c2c(C)c(C(=O)Nc3ccc(F)cc3Cl)sc2n1	i	i	i	i	i	·	·	·
COC(=O)c1ccc(/C=C/C(=O)c2ccc(OC)c(OC)c2)cc1	8.95*	i	i	i	i	7.0%*	43.5%*	i
Cc1ccccc1OCCC(=O)Nc1cc(S(=O)(=O)N2CCOCC2)ccc1OC(C)C	i	i	i	i	i	·	·	·
Clc1ccc(C2=Nn3c(nnc3-c3n[nH]c4c3CCC4)SC2)cc1Cl	10.4*	i	i	i	i	24.0%*	i	i
Cc1csc(NC(=O)c2ccc3nc[nH]c3c2)n1	i	i	i	i	i	·	·	·
NC(=O)CC(NC(=O)Cc1ccc(Cl)cc1)c1ccc(NC2CCCC2)c([N+](=O)[O-])c1 (stereo not drawn)	i	i	i	i	i	i	i	i
SMILES	RGS4 inh	MrgX1 ag	MrgX1 allo act	MrgX1 antag	RGS4 act	RGS4 block valid	M3R Ca ctr	RGS4 inh ctr2
Cc1cc(C)n(C(C[N+](=O)[O-])c2ccc(Cl)cc2)n1 (stereo not drawn)	13.7*	i	i	i	i	8.0%*	44.0%*	21.5%*
COc1cc([N+](=O)[O-])ccc1NC(=S)NNC(=O)CCC(=O)Nc1ccccc1Cl	i	i	i	i	i	·	·	·
CC12CCC(=O)N1C(C(=O)Nc1nc(-c3ccc(F)c(F)c3)cs1)CS2 (stereo not drawn)	i	i	i	i	i	·	·	·
COc1cc(C(=O)OCC(=O)N2CCOCC2)c([N+](=O)[O-])cc1OC	i	i	i	i	i	·	·	·
COc1ccc(C(=O)NC2CC2)cc1OC1CCN(Cc2ccc(F)cc2Cl)CC1	i	i	i	i	i	·	·	·
COc1ccc(OC)c(S(=O)(=O)N2CCCC(C(=O)N3CCCC3)C2)c1 (stereo not drawn)	i	i	i	i	i	i	i	i
CC1=NN(c2ccccc2)C(=O)/C1=C/c1ccc(-c2ccc(C)c(C(=O)O)c2)o1	17.1*	i	i	i	i	73.5%*	i	i
O=C(Cn1c(NCCO)nc2ccccc21)NCCc1ccccc1	i	i	i	i	i	·	·	·
CN(C)C=NC(=O)c1ccc(N2CCN(c3ncc(C(F)(F)F)cc3Cl)CC2)cc1	8.24*	i	i	i	i	18.0%*	i	i
COc1cccc(Sc2cc(N3CCOCC3)nc(-c3ccccc3)n2)c1	8.75*	i	i	i	i	34.5%*	i	i
Cn1c(=O)c2c(nc(CN3CCc4ccccc4C3)n2CCCO)n(C)c1=O	i	i	i	i	i	·	·	·
O=C(NC1CCCC1)c1cc(COc2ccc3ncccc3c2)on1	i	i	i	i	i	·	·	·
CC(=O)OCC(=O)Nc1ccc([N+](=O)[O-])cc1Cl	i	i	i	i	i	·	·	·
C=CCN1C(=O)/C(=C/c2ccc(-c3ccc(F)cc3)o2)SC1=S	14.3*	i	i	-5.6*	i	33.5%*	i	59.5%*
CC(=O)Nc1ccc(C23CC4CC(CC(C4)C2)C3)cc1	i	i	i	i	i	·	·	·
